Results: ChEMBL document CHEMBL4422614 (Eur J Med Chem, 2019)
The source made the active and inactive calls. The calls are words filed in the database; no cut-off is given here.

Key:
[1] = Cardiotoxicity in C57BL/6 mouse assessed as abnormal changes up to 2000 mg/kg, ig after 14 days by microscopic analysis; type: toxicity, organism-based; conditions: in vivo, po, 336 h
Method in brief: (§1)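 Mice given a single intragastric dose of test compound at various dosages, then observed for 14 days for death and abnormal behaviour. On day 14, animals were sacrificed and heart, liver, lungs and kidneys examined.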

[2] = Acute Toxicity in C57BL/6 mouse lung assessed as tissue damage up to 2000 mg/kg, ig after 14 days by microscopic analysis; type: organism-based; conditions: in vivo, po, 336 h; method in brief: as §1
[3] = Nephrotoxicity in C57BL/6 mouse assessed as abnormal changes up to 2000 mg/kg, ig after 14 days by microscopic analysis; type: toxicity, organism-based; conditions: in vivo, po, 336 h; method in brief: as §1
[4] = Metal chelating activity of the compound assessed as formation of cupric-compound complex at 50 uM after 30 mins by UV-vis spectrophotometric analysis
Method in brief: (§2)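 UV-vis absorption spectra of compound (50 µM) were recorded in HEPES buffer alone and with 50 µM CuSO4, ZnCl2, FeSO4 or FeCl3, and spectral changes were assessed.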

[5] = Acute Toxicity in C57BL/6 mouse up to 2000 mg/kg, ig measured every 14 days; type: organism-based; conditions: in vivo, po, 336 h; method in brief: as §1
[6] = target: 3',5'-cyclic-AMP phosphodiesterase 4D (Homo sapiens, UniProt Q08499); assay: Inhibition of human PDE4D2 (86 to 413 residues) catalytic domain using [3H]-cAMP as substrate after 15 mins by liquid scintillation counting method
[7] = Acute Toxicity in C57BL/6 mouse lung assessed as abnormal changes up to 2000 mg/kg, ig after 14 days by microscopic analysis; type: organism-based; conditions: in vivo, po, 336 h; method in brief: as §1
[8] = test system: Mus musculus; assay: Neuroprotection in amyloid beta (25 to 35 residues) induced C57BL/6J mouse model of Alzheimer's disease assessed as reduction in ratio of apoptotic neuron in DG hippocampus region at 30 mg/kg/day, ig administered for 26 consecutive days by hematoxylin and eosin staining-based light microscopic analysis (reference value: 55.8 +/- 7.2%); type: ADME, organism-based; design: scale not given: the % may be the effect or the level left; conditions: in vivo, po
Method in brief: (§3)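 Hippocampal CA1, CA3 and DG neurons were stained with H&E after the Aβ25-35 ICV model and 26-day intragastric dosing. Denatured cell index = denatured cells/total cells, n = 5. Values are mean ± SD, two-way ANOVA versus model.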

[9] = Antioxidant activity assessed as trolox equivalent of AAPH-induced radical scavenging activity at 10 to 20 uM preincubated for 10 mins followed by AAPH addition measured every minute for 120 mins by ORAC fluorescein assay; type: functional
Method in brief: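 ORAC values are expressed as trolox equivalents, mean ± SD of three independent experiments.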

[10] = Metal chelating activity of the compound assessed as formation of zinc-compound complex at 50 uM after 30 mins by UV-vis spectrophotometric analysis; method in brief: as §2
[11] = Toxicity in amyloid beta (25 to 35 residues) induced C57BL/6J mouse model of Alzheimer's disease assessed as emesis at 30 mg/kg/day, ig administered for 26 consecutive days; type: organism-based; conditions: in vivo, po
Method in brief: (§4)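 Mice were randomized into 7 groups. All except sham got an ICV injection of Aβ25-35 (3 nmol); sham got the same volume of saline ICV. Dosing was intragastric daily for 26 days, with 0.5% CMC-Na as vehicle for sham and model. Body weight, diarrhea and emesis-like behavior were monitored.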

[12] = Metal chelating activity assessed as inhibition of Cu(II)-induced amyloid beta (1 to 42 residues) aggregation at 25 uM after 24 hrs by TEM assay
Method in brief: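 Samples were prepared as for the ThT assay. 10 µL aliquots were applied to carbon-coated copper grids for 2 min, then stained with 3% phosphotungstic acid for 2 min and imaged by transmission electron microscopy.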

[13] = Toxicity in amyloid beta (25 to 35 residues) induced C57BL/6J mouse model of Alzheimer's disease assessed as loss of body weight at 30 mg/kg/day, ig administered for 26 consecutive days; type: organism-based; conditions: in vivo, po; method in brief: as §4
[14] = Hepatotoxicity in C57BL/6 mouse assessed as abnormal changes up to 2000 mg/kg, ig after 14 days by microscopic analysis; type: toxicity, organism-based; conditions: in vivo, po, 336 h; method in brief: as §1
[15] = test system: Mus musculus; assay: Cognition enhancement activity in amyloid beta (25 to 35 residues) induced C57BL/6J mouse model of Alzheimer's disease assessed as swimming time in effective region at 30 mg/kg/day, ig administered for 26 consecutive days by Morris water maze test (4.3 +/- 1.3 sec); type: functional; method in brief: as §4
[16] = in vitro; conditions: PAMPA
[17] = Drug metabolism in Sprague-Dawley rat liver microsomes assessed as metabolic rate up to 180 mins in presence of NADPH by UV-based LC-MS/MS analysis; type: ADME, Microsome; conditions: 3 h
[18] = test system: Mus musculus; assay: Cognition enhancement activity in amyloid beta (25 to 35 residues) induced C57BL/6J mouse model of Alzheimer's disease assessed as swimming path length in virtual platform at 30 mg/kg/day, ig administered for 26 consecutive days by Morris water maze test (10.2 +/- 3.2 cm); type: functional; method in brief: as §4
[19] = Metal chelating activity assessed as inhibition of Cu(II)/ascorbate-induced ROS production by measuring […] level at 10 uM by fluorescence assay
Method in brief: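 A Cu-ascorbate redox system in PBS (pH 7.4) at 37 °C, with Cu(II) 5 µM, ascorbate 150 µM and coumarin-3-carboxylic acid 50 µM as the hydroxyl radical trap. Compound was pre-incubated 10 min before ascorbate was added. Fluorescence of 7-hydroxy-CCA (ex 395, em 450 nm) was read every 30 s for 15 min.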

[20] = Nephrotoxicity in C57BL/6 mouse assessed as tissue damage up to 2000 mg/kg, ig after 14 days by microscopic analysis; type: toxicity, organism-based; conditions: in vivo, po, 336 h; method in brief: as §1
[21] = Acute Toxicity in C57BL/6 mouse assessed as abnormal behavior up to 2000 mg/kg, ig measured over 14 days; type: organism-based; conditions: in vivo, po, 336 h; method in brief: as §1
[22] = test system: SH-SY5Y; assay: Cytotoxicity against human SH-SY5Y cells assessed as effect on cell viability at 10 uM after 24 hrs by MTT assay; type: cell-based
Method in brief: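 SH-SY5Y viability was measured by MTT after exposure to compounds at 10 µM. Results are percent of vehicle control from three independent experiments.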

[23] = in vitro; conditions: Sprague-Dawley, rat, liver microsomes
[24] = test system: Mus musculus; assay: Cognition enhancement activity in amyloid beta (25 to 35 residues) induced C57BL/6J mouse model of Alzheimer's disease assessed as decrease in escape latancy at 30 mg/kg/day, ig administered for 26 consecutive days by Morris water maze test; type: functional, organism-based; method in brief: as §4
[25] = test system: Mus musculus; assay: Cognition enhancement activity in amyloid beta (25 to 35 residues) induced C57BL/6J mouse model of Alzheimer's disease assessed as swimming speed at 30 mg/kg/day, ig administered for 26 consecutive days by Morris water maze test (reference value: 15.6 +/- 2.4 cm/sec); type: functional; method in brief: as §4
[26] = Hepatotoxicity in C57BL/6 mouse assessed as tissue damage up to 2000 mg/kg, ig after 14 days by microscopic analysis; type: toxicity, organism-based; conditions: in vivo, po, 336 h; method in brief: as §1
[27] = test system: Mus musculus; assay: Cognition enhancement activity in amyloid beta (25 to 35 residues) induced C57BL/6J mouse model of Alzheimer's disease assessed as increase in number of virtual platform crossing at 30 mg/kg/day, ig administered for 26 consecutive days by Morris water maze test; type: functional, organism-based; method in brief: as §4
[28] = test system: Mus musculus; assay: Neuroprotection in C57BL/6J mouse model of amyloid beta (25 to 35 residues) induced Alzheimer's disease assessed as reduction in ratio of apoptotic neuron in CA1 hippocampus region at 30 mg/kg/day, ig administered for 26 consecutive days by hematoxylin and eosin staining-based light microscopic analysis (reference value: 40.6 +/- 12.5%); type: ADME, organism-based; design: scale not given: the % may be the effect or the level left; conditions: in vivo, po; method in brief: as §3
[29] = test system: SH-SY5Y; assay: Antioxidant activity in human SH-SY5Y cells assessed as inhibition of t-BuOOH-induced intracellular oxidative stress by measuring ROS level preincubated for 24 hrs followed by t-BuOOH addition and measured after 30 mins by DCFH-DA dye-based fluorescence assay; type: functional, cell-based
[30] = Metal chelating activity of the compound assessed as formation of ferric-compound complex at 50 uM after 30 mins by UV-vis spectrophotometric analysis; method in brief: as §2
[31] = Acute Toxicity in C57BL/6 mouse assessed as mouse mortality up to 2000 mg/kg, ig measured over 14 days; type: organism-based; conditions: in vivo, po, 336 h; method in brief: as §1
[32] = Cardiotoxicity in C57BL/6 mouse assessed as tissue damage up to 2000 mg/kg, ig after 14 days by microscopic analysis; type: toxicity, organism-based; conditions: in vivo, po, 336 h; method in brief: as §1
[33] = test system: Mus musculus; assay: Neuroprotection in amyloid beta (25 to 35 residues) induced C57BL/6J mouse model of Alzheimer's disease assessed as reduction in ratio of apoptotic neuron in CA3 hippocampus region at 30 mg/kg/day, ig administered for 26 consecutive days by hematoxylin and eosin staining-based light microscopic analysis (reference value: 80.2 +/- 8.6%); type: ADME, organism-based; design: scale not given: the % may be the effect or the level left; conditions: in vivo, po; method in brief: as §3
[34] = Metal chelating activity of the compound assessed as formation of ferrous-compound complex at 50 uM after 30 mins by UV-vis spectrophotometric analysis; method in brief: as §2
[35] = Toxicity in amyloid beta (25 to 35 residues) induced C57BL/6J mouse model of Alzheimer's disease assessed as diarrhea at 30 mg/kg/day, ig administered for 26 consecutive days; type: organism-based; conditions: in vivo, po; method in brief: as §4

Sequence of 3',5'-cyclic-AMP phosphodiesterase 4D (Q08499 whole entry, the tested form may be a part): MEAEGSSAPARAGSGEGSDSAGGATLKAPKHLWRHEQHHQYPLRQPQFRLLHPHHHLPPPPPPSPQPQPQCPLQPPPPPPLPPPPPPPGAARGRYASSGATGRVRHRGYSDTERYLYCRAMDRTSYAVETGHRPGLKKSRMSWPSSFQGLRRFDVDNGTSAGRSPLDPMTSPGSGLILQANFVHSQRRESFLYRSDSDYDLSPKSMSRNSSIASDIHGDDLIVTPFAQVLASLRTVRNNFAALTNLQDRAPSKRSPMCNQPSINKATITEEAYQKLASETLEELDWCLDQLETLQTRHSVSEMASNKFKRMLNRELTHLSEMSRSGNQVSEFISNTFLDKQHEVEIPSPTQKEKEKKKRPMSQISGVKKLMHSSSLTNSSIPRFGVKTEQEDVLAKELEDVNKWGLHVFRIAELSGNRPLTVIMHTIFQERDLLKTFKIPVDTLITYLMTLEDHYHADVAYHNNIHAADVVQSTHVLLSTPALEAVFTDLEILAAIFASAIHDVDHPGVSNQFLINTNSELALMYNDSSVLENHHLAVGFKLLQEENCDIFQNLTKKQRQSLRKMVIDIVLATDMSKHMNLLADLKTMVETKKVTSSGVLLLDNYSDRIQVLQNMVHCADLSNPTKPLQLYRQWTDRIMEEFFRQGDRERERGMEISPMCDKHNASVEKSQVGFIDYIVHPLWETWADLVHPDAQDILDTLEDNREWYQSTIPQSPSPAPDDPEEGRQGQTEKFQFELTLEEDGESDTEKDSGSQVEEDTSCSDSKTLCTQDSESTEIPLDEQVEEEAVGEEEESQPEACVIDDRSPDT

## Cl.O=C(Nc1ccc(O)c2ncccc12)c1ccc(OC(F)F)c(OCC2CC2)c1
[1]
  Activity: Non-Toxic
[2]
  Activity: Non-Toxic
[3]
  Activity: Non-Toxic
[4]
  Activity: Active
[5]
  Activity: Non-Toxic
[6]
  IC50: 0.399 µM
[7]
  Activity: Non-Toxic
[8]
  Activity: 18.7%
[9]
  Activity: 0.6 equiv
[10]
  Activity: Active
[11]
  Activity: Non-Toxic
[12]
  Activity: Active
[13]
  Activity: Non-Toxic
[14]
  Activity: Non-Toxic
[15]
  Time: 6.8 s
[16]
  Papp at 10 h, 100 ug/ml: 129 nm/s
[17]
  K: 0.00767 min⁻¹
[18]
  Activity: 19 cm
[19]
  Activity: Active
[20]
  Activity: Non-Toxic
[21]
  Activity: Non-Toxic
[22]
  Activity: Non-Toxic
[23]
  half-life: 1.5 h
[24]
  Activity: Active
[25]
  Activity: 15 cm/s
[26]
  Activity: Non-Toxic
[27]
  Activity: Active
[28]
  Activity: 12.5%
[29]
  Activity: Dose-dependent effect
[30]
  Activity: Active
[31]
  Activity: Non-Toxic
[32]
  Activity: Non-Toxic
[33]
  Activity: 7.9%
[34]
  Activity: Active
[35]
  Activity: Non-Toxic
